Columns and labels:
Calf thymus DNA = test: Binding affinity to calf thymus DNA assessed as change in melting temperature; format: nucleic-acid assay; conditions: Bos taurus
Method in brief: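 Drug first dissolved in Me2SO to a final 5% Me2SO in the assay medium. DNA binding is read as the shift in DNA melting temperature (ΔTm). ΔTm below 1 is taken as insignificant binding.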

L1210 [1] = test: Selectivity ratio of ED50 for inhibition of DNA synthesis in mouse L1210 cells to ED50 for inhibition of RNA synthesis in mouse L1210 cells; format: functional
Method in brief: (§1)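 L1210 leukemia cells. Drugs were first dissolved in Me2SO to a final 1% Me2SO in the assay medium. Inhibition of DNA and RNA synthesis was measured separately and reported as ED50 (50% inhibitory dose, μM). Selectivity is the ratio of the DNA ED50 to the RNA ED50.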

L1210 [2] = test: Inhibition of DNA synthesis in mouse L1210 cells; format: functional; conditions: read-out: ED50 (the source's name); method in brief: as §1
P388 [3] = test: Antitumor activity against ip dosed mouse P388 cells allografted in CDF/BDF mouse assessed as survival time administered as qd for 1 to 9 days relative to control; format: functional
L1210 [4] = test: Inhibition of RNA synthesis in mouse L1210 cells; format: functional; conditions: read-out: ED50 (the source's name); method in brief: as §1
Salmonella typhimurium [5] = test: Mutagenicity in Salmonella typhimurium TA98 assessed as number of revertants by Ames test in presence of microsomal activation; format: toxicity, organism-based; conditions: salmonella enterica subsp. enterica serovar typhimurium
Method in brief: (§2)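 Ames plate test using Salmonella typhimurium tester strain TA98. Compounds were tested over dose ranges of 0-20 to 0-100 µg/plate, depending on the compound, and the toxicity level per plate was noted. Mutagenicity is expressed as revertants produced per nmol of compound.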

Salmonella typhimurium [6] = test: Mutagenicity in Salmonella typhimurium TA98 assessed as number of revertants by Ames test in absence of microsomal activation; format: toxicity, organism-based; conditions: salmonella enterica subsp. enterica serovar typhimurium; method in brief: as §2
P388 [7] = test: Antitumor activity against mouse P388 cells allografted in CDF/BDF mouse assessed as survival time at 25 mg/kg, ip administered as qd on day 5, 9, 13; format: functional; conditions: route intraperitoneal
P388 [8] = test: Antitumor activity against mouse P388 cells allografted in CDF/BDF mouse assessed as survival time at 12.5 mg/kg, ip administered as qd for 1 to 9 days relative to control; format: functional; conditions: route intraperitoneal
P388 [9] = test: Antitumor activity against mouse P388 cells allografted in CDF/BDF mouse assessed as survival time at 6.25 mg/kg, ip administered as qd for 1 to 9 days relative to control; format: functional; conditions: route intraperitoneal
P388 [10] = test: Antitumor activity against mouse P388 cells allografted in CDF/BDF mouse assessed as survival time at 25 mg/kg, ip administered as qd for 1 to 9 days relative to control; format: functional; conditions: route intraperitoneal
[11] = Aqueous solubility of the compound using 10% propylene glycol vehicle; format: physicochemical; conditions: 10% propylene glycol in water
P388 [12] = test: Antitumor activity against mouse P388 cells allografted in CDF/BDF mouse assessed as survival time at 37.5 mg/kg, ip administered as qd on day 5, 9, 13; format: functional; conditions: route intraperitoneal
[13] = Aqueous solubility of the compound; format: physicochemical; conditions: water
Rattus norvegicus = organism: Rattus norvegicus; test: Cardiotoxicity in rat assessed as minimum cumulative cardiotoxic dose by Zbinden test; format: toxicity, organism-based; conditions: in vivo
Method in brief: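 Zbinden cardiotoxicity assay in rats. Drug was given cumulatively, with ECG monitoring. Value is the minimum total dose (mg/kg) that causes significant ECG alterations.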

Salmonella typhimurium [14] = test: Toxicity in Salmonella typhimurium TA98 assessed as concentration required to cause mortality per plate; format: organism-based; conditions: salmonella enterica subsp. enterica serovar typhimurium
Method in brief: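 Ames plate test with Salmonella typhimurium tester strain TA98. Compounds were tested over ranges from 0–20 up to 0–100 µg/plate, depending on compound. The toxicity level is reported in µg/plate.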

P388 [15] = test: Antitumor activity against mouse P388 cells allografted in CDF/BDF mouse assessed as survival time at 3.13 mg/kg, ip administered as qd for 1 to 9 days relative to control; format: functional; conditions: route intraperitoneal
P388 [16] = test: Antitumor activity against mouse P388 cells allografted in CDF/BDF mouse assessed as survival time at 1.56 mg/kg, ip administered as qd for 1 to 9 days relative to control; format: functional; conditions: route intraperitoneal
P388 [17] = test: Antitumor activity against mouse P388 cells allografted in CDF/BDF mouse assessed as survival time at 18.8 mg/kg, ip administered as qd on day 5, 9, 13; format: functional; conditions: route intraperitoneal
P388 [18] = test: Antitumor activity against mouse P388 cells allografted in CDF/BDF mouse assessed as survival time at 3.12 mg/kg, ip administered as qd for 1 to 9 days relative to control; format: functional; conditions: route intraperitoneal
P388 [19] = test: Antitumor activity against mouse P388 cells allografted in CDF/BDF mouse assessed as survival time at 18 mg/kg, ip administered as qd on day 5, 9, 13; format: functional; conditions: route intraperitoneal
P388 [20] = test: Antitumor activity against mouse P388 cells allografted in CDF/BDF mouse assessed as survival time at 4 mg/kg, ip administered as qd for 1 to 9 days relative to control; format: functional; conditions: route intraperitoneal
P388 [21] = test: Antitumor activity against mouse P388 cells allografted in CDF/BDF mouse assessed as survival time at 0.78 mg/kg, ip administered as qd for 1 to 9 days relative to control; format: functional; conditions: route intraperitoneal
P388 [22] = test: Antitumor activity against mouse P388 cells allografted in CDF/BDF mouse assessed as survival time at 8 mg/kg, ip administered as qd on day 5, 9, 13; format: functional; conditions: route intraperitoneal

| SMILES | ΔTm (Calf thymus DNA) | Ratio ED50 (L1210 [1]) | EC50 (L1210 [2]) | EC50 (L1210 [4]) | Activity (Salmonella typhimurium [5]) | Activity (Salmonella typhimurium [6]) | other results |
| --- | --- | --- | --- | --- | --- | --- | --- |
| CCCCCCCCCCN(CCCCCCCCCC)[C@H]1C[C@H](O[C@H]2C[C@](O)(C(C)=O)Cc3c(O)c4c(c(O)c32)C(=O)c2c(OC)cccc2C4=O)O[C@@H](C)[C@H]1O.Cl | 0.1 °C | 2.1 | 280000 nM | 130000 nM |  |  | T/C (P388 [3]): <125% |
| COc1cccc2c1C(=O)c1c(O)c3c(c(O)c1C2=O)C[C@@](O)(C(C)O)C[C@@H]3O[C@H]1C[C@H](N(Cc2ccccc2)Cc2ccccc2)[C@H](O)[C@H](C)O1.Cl (some centres not stated) | 0.6 °C | 29.1 | 220000 nM | 7600 nM | 0.5 nmol⁻¹ | Non-toxic | T/C (P388 [7]): 183%; T/C (P388 [8]): 231% |
| COc1cccc2c1C(=O)c1c(O)c3c(c(O)c1C2=O)C[C@@](O)(C(C)O)C[C@@H]3O[C@H]1C[C@H](NCc2ccccc2)[C@H](O)[C@H](C)O1.Cl (some centres not stated) | 6.25 °C | 5.3 | 1700 nM | 320 nM |  |  | T/C (P388 [9]): 221% |
| COc1cccc2c1C(=O)c1c(O)c3c(c(O)c1C2=O)C[C@@](O)(C(C)=O)C[C@@H]3O[C@H]1C[C@H](N(Cc2ccccc2)Cc2ccccc2)[C@H](O)[C@H](C)O1.Cl | 1.35 °C | >10 | > 100000 nM | 10000 nM | 0.5 nmol⁻¹ | Non-toxic | T/C (P388 [10]): 259%; solubility [11]: > 36000 µg/mL; T/C (P388 [12]): 209%; solubility [13]: 200 µg/mL; MTC (Rattus norvegicus): 125 mg/kg |
| COc1cccc2c1C(=O)c1c(O)c3c(c(O)c1C2=O)C[C@@](O)(C(=O)CO)C[C@@H]3O[C@H]1C[C@H](N(C)C)[C@H](O)[C@H](C)O1.Cl | 17.5 °C | 5.2 | 620 nM | 120 nM | 1 nmol⁻¹ | Non-toxic | Activity (Salmonella typhimurium [14]): 20 µg; MTC (Rattus norvegicus): 6 mg/kg |
| COc1cccc2c1C(=O)c1c(O)c3c(c(O)c1C2=O)C[C@@](O)(C(=O)CO)C[C@@H]3O[C@H]1C[C@H](N2CCCCC2)[C@H](O)[C@H](C)O1.Cl | 15.4 °C | 17.5 | 700 nM | 40 nM | 1 nmol⁻¹ | Non-toxic | T/C (P388 [15]): 190%; Activity (Salmonella typhimurium [14]): 20 µg |
| CCN(CC)[C@H]1C[C@H](O[C@H]2C[C@](O)(C(=O)CO)Cc3c(O)c4c(c(O)c32)C(=O)c2c(OC)cccc2C4=O)O[C@@H](C)[C@H]1O.Cl | 14.6 °C | 3.3 | 700 nM | 210 nM |  |  | T/C (P388 [15]): 171% |
| COc1cccc2c1C(=O)c1c(O)c3c(c(O)c1C2=O)C[C@@](O)(C(C)=O)C[C@@H]3O[C@H]1C[C@H](N(C)C)[C@H](O)[C@H](C)O1.Cl |  | 10.4 | 670 nM | 64 nM | 0 nmol⁻¹ | Non-toxic | Activity (Salmonella typhimurium [14]): 20 µg; MTC (Rattus norvegicus): 11 mg/kg |
| COc1cccc2c1C(=O)c1c(O)c3c(c(O)c1C2=O)C[C@@](O)(C(O)CO)C[C@@H]3O[C@H]1C[C@H](NCc2ccccc2)[C@H](O)[C@H](C)O1.Cl (some centres not stated) | 7.6 °C | 4.8 | 1400 nM | 290 nM |  |  | T/C (P388 [12]): 135%; T/C (P388 [16]): 176% |
| COc1cccc2c1C(=O)c1c(O)c3c(c(O)c1C2=O)C[C@@](O)(C(C)=O)C[C@@H]3O[C@H]1C[C@H](NCc2ccccc2)[C@H](O)[C@H](C)O1.Cl | 10.2 °C | 9.4 | 1600 nM | 170 nM | 0.5 nmol⁻¹ | Non-toxic | T/C (P388 [17]): 184%; T/C (P388 [18]): 185% |
| COc1cccc2c1C(=O)c1c(O)c3c(c(O)c1C2=O)C[C@@](O)(C(O)CO)C[C@@H]3O[C@H]1C[C@H](N2CCCCC2)[C@H](O)[C@H](C)O1.Cl (some centres not stated) | 12.5 °C | 7.2 | 720 nM | 100 nM |  |  | T/C (P388 [19]): 143%; T/C (P388 [16]): 157% |
| COc1cccc2c1C(=O)c1c(O)c3c(c(O)c1C2=O)C[C@@](O)(C(=O)CO)C[C@@H]3O[C@H]1C[C@H](N(Cc2ccccc2)Cc2ccccc2)[C@H](O)[C@H](C)O1.Cl | 0 °C | 22.8 | 110000 nM | 4800 nM |  |  | T/C (P388 [9]): 175% |
| CCN(CC)[C@H]1C[C@H](O[C@H]2C[C@](O)(C(C)=O)Cc3c(O)c4c(c(O)c32)C(=O)c2c(OC)cccc2C4=O)O[C@@H](C)[C@H]1O.Cl | 13.6 °C | 5.2 | 670 nM | 130 nM |  |  | T/C (P388 [20]): 178% |
| COc1cccc2c1C(=O)c1c(O)c3c(c(O)c1C2=O)C[C@@](O)(C(C)=O)C[C@@H]3O[C@H]1C[C@H](NC(C)C)[C@H](O)[C@H](C)O1.Cl | 10.6 °C | 3.4 | 1100 nM | 320 nM |  |  | T/C (P388 [8]): 199% |
| CCCCCCCCCCN[C@H]1C[C@H](O[C@H]2C[C@](O)(C(C)=O)Cc3c(O)c4c(c(O)c32)C(=O)c2c(OC)cccc2C4=O)O[C@@H](C)[C@H]1O.Cl | 7 °C | 1.3 | 3300 nM | 2600 nM |  |  | T/C (P388 [3]): <125% |
| COc1cccc2c1C(=O)c1c(O)c3c(c(O)c1C2=O)C[C@@](O)(C(=O)CO)C[C@@H]3O[C@H]1C[C@H](NCc2ccccc2)[C@H](O)[C@H](C)O1.Cl | 11.3 °C | 7.2 | 650 nM | 90 nM |  |  | T/C (P388 [15]): 185%; T/C (P388 [17]): 190% |
| COc1cccc2c1C(=O)c1c(O)c3c(c(O)c1C2=O)C[C@@](O)(C(=O)CO)C[C@@H]3O[C@H]1C[C@H](N)[C@H](O)[C@H](C)O1 [DOXORUBICIN] | 13.4 °C | 2.6 | 1500 nM | 580 nM |  |  | T/C (P388 [21]): 197%; T/C (P388 [22]): 159%; MTC (Rattus norvegicus): 11 mg/kg |
| COc1cccc2c1C(=O)c1c(O)c3c(c(O)c1C2=O)C[C@@](O)(C(C)=O)C[C@@H]3O[C@H]1C[C@H](N)[C@H](O)[C@H](C)O1 [DAUNORUBICIN] |  |  | 660 nM | 330 nM | 100 nmol⁻¹ |  | T/C (P388 [21]): 160%; T/C (P388 [22]): 132%; Activity (Salmonella typhimurium [14]): 5 µg; MTC (Rattus norvegicus): 14 mg/kg |

From ChEMBL document CHEMBL3244252, “Adriamycin analogues. 3. Synthesis of N-alkylated anthracyclines with enhanced efficacy and reduced cardiotoxicity” (J Med Chem, 1979)
